Results reported in ChEMBL document CHEMBL3217531, “Potential Drug Abuse Therapeutics Derived from the Hallucinogenic Natural Product Salvinorin A” (Medchemcomm, 2011).
Active and inactive are the calls of the source. The rule behind the calls is not given here.

Key:
[1] = molecular target: T1, Kappa-type opioid receptor (Homo sapiens, UniProt P41145); assay: Displacement of [3H]U69593 from human kappa opioid receptor expressed in CHO cell membrane after 2 hrs by scintillation counting analysis; format: cell membranes
T1 sequence (P41145 whole entry): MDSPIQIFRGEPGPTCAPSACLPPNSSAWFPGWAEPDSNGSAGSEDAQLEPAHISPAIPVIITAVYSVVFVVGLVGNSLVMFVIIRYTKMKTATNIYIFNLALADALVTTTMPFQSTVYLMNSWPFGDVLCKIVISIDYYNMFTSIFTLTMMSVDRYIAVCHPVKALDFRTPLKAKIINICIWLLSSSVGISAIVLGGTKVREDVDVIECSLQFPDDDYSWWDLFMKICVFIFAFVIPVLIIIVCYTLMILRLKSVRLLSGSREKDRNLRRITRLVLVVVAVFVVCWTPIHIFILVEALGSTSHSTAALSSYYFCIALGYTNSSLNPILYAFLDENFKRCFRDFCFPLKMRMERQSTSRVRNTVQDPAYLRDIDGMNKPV

[2] = molecular target: Mu-type opioid receptor (Homo sapiens, UniProt P35372); assay: Displacement of [3H]DAMGO from human mu opioid receptor expressed in CHO cell membrane after 2 hrs by liquid scintillation counting analysis; format: cell membranes
Sequence of Mu-type opioid receptor (P35372 whole entry): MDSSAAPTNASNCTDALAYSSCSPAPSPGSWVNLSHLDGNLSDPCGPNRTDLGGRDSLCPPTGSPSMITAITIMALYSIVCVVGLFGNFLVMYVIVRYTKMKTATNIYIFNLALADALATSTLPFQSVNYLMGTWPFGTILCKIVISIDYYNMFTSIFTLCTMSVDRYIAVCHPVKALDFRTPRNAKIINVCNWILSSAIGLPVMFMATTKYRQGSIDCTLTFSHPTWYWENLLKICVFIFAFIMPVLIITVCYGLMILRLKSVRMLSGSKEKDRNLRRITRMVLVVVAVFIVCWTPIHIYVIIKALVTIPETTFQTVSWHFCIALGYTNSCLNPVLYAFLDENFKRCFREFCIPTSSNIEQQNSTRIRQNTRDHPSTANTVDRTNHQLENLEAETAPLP

[3] = molecular target: Delta-type opioid receptor (Homo sapiens, UniProt P41143); assay: Displacement of [3H]DADLE from human delta opioid receptor expressed in CHO cell membrane after 2 hrs by liquid scintillation counting analysis; format: cell membranes
Sequence of Delta-type opioid receptor (P41143 whole entry): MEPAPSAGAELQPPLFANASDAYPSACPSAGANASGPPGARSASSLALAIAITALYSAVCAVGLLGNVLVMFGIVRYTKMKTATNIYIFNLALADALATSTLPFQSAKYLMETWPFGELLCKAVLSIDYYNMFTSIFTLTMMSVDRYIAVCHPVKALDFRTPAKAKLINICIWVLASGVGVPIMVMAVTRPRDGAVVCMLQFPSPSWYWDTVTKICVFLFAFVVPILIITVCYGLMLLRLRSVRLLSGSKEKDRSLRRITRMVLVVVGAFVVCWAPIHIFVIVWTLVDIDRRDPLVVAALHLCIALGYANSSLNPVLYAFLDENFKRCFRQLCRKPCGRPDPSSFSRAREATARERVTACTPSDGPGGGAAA

[4] = molecular target: T1, Kappa-type opioid receptor; assay: Agonist activity at human kappa opioid receptor expressed in CHO cell membrane by [35S]GTPgammaS binding assay; format: functional, cell membranes
[5] = molecular target: T1, Kappa-type opioid receptor; assay: Agonist activity at human kappa opioid receptor expressed in CHO cell membrane assessed as [35S]GTPgammaS binding after 3 hrs by liquid scintillation counting analysis; format: functional, cell membranes
[6] = molecular target: T1, Kappa-type opioid receptor; assay: Agonist activity at human kappa opioid receptor expressed in CHO cell membrane assessed as [35S]GTPgammaS binding after 3 hrs by liquid scintillation counting analysis relative to (-)-U50488H; format: functional, cell membranes
[7] = test system: Rattus norvegicus; assay: Antiaddiction activity in rat assessed as reduction in cocaine-induced drug seeking activity at 1 mg/kg, ip treated for 5 to 10 mins prior to priming injection of cocaine measured for 2 hrs; format: functional, organism-based; design: dose 1 mg/kg
Outline: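 Rats trained on FR5 cocaine self-administration (0.5 mg kg⁻¹/infusion, paired light cue, 2 h sessions). Extinction with sterile heparinized saline until active lever responses <20 per 2 h session. Next day, IP vehicle (75% DMSO) or test dose 5–10 min before IP cocaine prime (20 mg kg⁻¹). Active lever responding recorded for 2 h. N = 6 at 1 mg kg⁻¹; mean ±SEM.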

## CCO[C@H](CBr)O[C@H]1C[C@@H](C(=O)OC)[C@]2(C)CC[C@H]3C(=O)O[C@H](c4ccoc4)C[C@]3(C)[C@H]2C1=O
[1]
  Ki: 7440 nM
[2]
  Ki: 3520 nM
[3]
  Ki: > 5000 nM

## CCNC(=O)O[C@H]1C[C@@H](C(=O)OC)[C@]2(C)CC[C@H]3C(=O)O[C@H](c4ccoc4)C[C@]3(C)[C@H]2C1=O
[1]
  Ki: > 10000 nM
[4]
  EC50: > 1000 nM
[2]
  Ki: 1540 nM
[3]
  Ki: > 10000 nM

## COC(=O)[C@@H]1C[C@H](O[C@@H]2CCCO2)C(=O)[C@H]2[C@@]1(C)CC[C@H]1C(=O)O[C@H](c3ccoc3)C[C@]21C
[5]
  ED50: 1220 nM
[1]
  Ki: 75 nM
[6]
  Emax: 112%
[2]
  Ki: > 10000 nM
[3]
  Ki: > 10000 nM

## COCO[C@H]1C[C@@H](C(=O)OC)[C@]2(C)CC[C@H]3C(=O)O[C@H](C(=O)N4CCCCC4)C[C@]3(C)[C@H]2C1=O
[1]
  Ki: 59 nM
[6]
  Emax: 113%
[2]
  Ki: > 3000 nM
[3]
  Ki: > 3000 nM

## COC(=O)[C@@H]1C[C@H](OC(C)=O)C(=O)[C@H]2[C@@]1(C)CC[C@H]1C(=O)O[C@H](C(=O)N3CCCCC3)C[C@]21C
[5]
  ED50: 5110 nM
[1]; cho
  Ki: 140 nM
[6]
  Emax: 85%

## COC(=O)[C@@H]1C[C@H](OC=O)C(=O)[C@H]2[C@@]1(C)CC[C@H]1C(=O)O[C@H](c3ccoc3)C[C@]21C
[1]
  Ki: 41 nM
[2]
  Ki: > 10000 nM
[3]
  Ki: > 10000 nM

## CCO[C@H](C)O[C@H]1C[C@@H](C(=O)OC)[C@]2(C)CC[C@H]3C(=O)O[C@H](c4ccoc4)C[C@]3(C)[C@H]2C1=O
[2]
  Ki: > 5800 nM
[3]
  Ki: > 5000 nM

## CCOCO[C@H]1C[C@@H](C(=O)OC)[C@]2(C)CC[C@H]3C(=O)O[C@H](c4ccoc4)C[C@]3(C)[C@H]2C1=O [SALVINORIN B ETHOXYMETHYL ETHER]
[1]
  Ki: 3.13 nM
[6]
  Emax: 127%
[2]
  Ki: 41 nM
[3]
  Ki: 1020 nM

## COC(=O)[C@@H]1C[C@H](O[C@H]2CCCO2)C(=O)[C@H]2[C@@]1(C)CC[C@H]1C(=O)O[C@H](c3ccoc3)C[C@]21C
[5]
  ED50: 690 nM
[1]
  Ki: 81 nM
[6]
  Emax: 103%
[2]
  Ki: > 10000 nM
[3]
  Ki: > 10000 nM

## COC(=O)[C@@H]1C[C@H](O[C@@H]2CCCCO2)C(=O)[C@H]2[C@@]1(C)CC[C@H]1C(=O)O[C@H](c3ccoc3)C[C@]21C
[1]
  Ki: 6.21 nM
[7]
  Activity: Active
[6]
  Emax: 109%
[2]
  Ki: > 10000 nM
[3]
  Ki: > 10000 nM

## CCO[C@@H](CBr)O[C@H]1C[C@@H](C(=O)OC)[C@]2(C)CC[C@H]3C(=O)O[C@H](c4ccoc4)C[C@]3(C)[C@H]2C1=O
[1]
  Ki: 5260 nM
[2]
  Ki: > 3000 nM
[3]
  Ki: > 5000 nM

## COC(=O)[C@@H]1C[C@H](O[C@H]2CCCCO2)C(=O)[C@H]2[C@@]1(C)CC[C@H]1C(=O)O[C@H](c3ccoc3)C[C@]21C
[1]
  Ki: 300 nM
[2]
  Ki: > 10000 nM
[3]
  Ki: > 10000 nM

## CCOC(=O)O[C@H]1C[C@@H](C(=O)OC)[C@]2(C)CC[C@H]3C(=O)O[C@H](c4ccoc4)C[C@]3(C)[C@H]2C1=O
[1]
  Ki: 171 nM
[2]
  Ki: > 10000 nM
[3]
  Ki: > 10000 nM

## CCO[C@@H](C)O[C@H]1C[C@@H](C(=O)OC)[C@]2(C)CC[C@H]3C(=O)O[C@H](c4ccoc4)C[C@]3(C)[C@H]2C1=O
[2]
  Ki: 777 nM
[3]
  Ki: > 5000 nM
